Experiments:
[1] = biological target: Estrogen receptor (Homo sapiens) (UniProt Q92731+P03372); test: Relative binding affinity(RBA) against Estrogen receptor using MCF-7 cells; format: cell-based; settings: MCF7
Procedure, shortened: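 Competition for ER in MCF7 whole cells suspended in phosphate-buffered saline, 3 × 10^7 cells per duplicate aliquot. Incubated with 5 nM [3H]estradiol with or without 100-fold molar excess of competitor or diethylstilbestrol, then washed and counted as for the AEBS assay. Bound label reported as % of no-competitor control. Mean ± SEM of two experiments.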

[2] = biological target: T1, Anti-estrogen binding site (AEBS) (Homo sapiens) (UniProt Q15125+Q9UBM7); test: Relative binding affinity (RBA) against AEBS (Antiestrogen binding site) using N1-S1 cells; format: functional, cell-based; settings: Rattus norvegicus
[3] = biological target: T1, Anti-estrogen binding site (AEBS) (Homo sapiens); test: Relative binding affinity (RBA) against AEBS (Antiestrogen binding site) in rat liver; format: functional, tissue-based; settings: target entry is the homologue from another species
[4] = biological target: T1, Anti-estrogen binding site (AEBS) (Homo sapiens); test: Relative binding affinity(RBA) against AEBS (Antiestrogen binding site) in rat liver; format: functional, tissue-based; settings: target entry is the homologue from another species
[5] = biological target: T1, Anti-estrogen binding site (AEBS) (Homo sapiens); test: Relative binding affinity(RBA) against AEBS (Antiestrogen binding site) in N1-S1 cells
[6] = biological target: T1, Anti-estrogen binding site (AEBS) (Homo sapiens); test: Relative binding affinity(RBA) against AEBS (Antiestrogen binding site) in N1-S1 cells; format: functional, cell-based; settings: Rattus norvegicus
[7] = biological target: T1, Anti-estrogen binding site (AEBS) (Homo sapiens); test: Relative binding affinity(RBA) against AEBS (Antiestrogen binding site) using EL-4 cells; format: functional, cell-based; settings: Mus musculus
MCF7S [8] = test: (§1) Inhibition of [3H]thymidine incorporation into MCF-7 cells; format: functional, cell-based; settings: Homo sapiens
Procedure, shortened: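 MCF7 cells in Hepes-buffered RPMI 1640 with 5% newborn calf serum, seeded 4500 per well. After 24 h, compound (final […], diluted from 1 mM ethanolic stock; solvent controls) and [3H]thymidine (37 kBq/well) added. Incubated 48 h, then trypsinized, harvested and counted. […] Mean ± SEM of two experiments.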

[9] = Percent of cell viability by trypan blue exclusion; format: functional
Procedure, shortened: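 Viability of EL4 cells in the [3H]acetate cholesterol-synthesis incubations (20 × 10^6 cells/mL; 5 h or 48 h with compound at 10^-7 to 10^-4 M), estimated by trypan blue exclusion.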

[10] = biological target: T1, Anti-estrogen binding site (AEBS) (Homo sapiens); test: Effect on cholesterol biosynthesis in EL4 cells, 48 hr incubation with 0.25 mM [3H]acetate; format: functional, cell-based; settings: Mus musculus
Procedure, shortened: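 EL4 cells at 20 × 10^6 cells/mL in lipoprotein-poor RPMI, incubated 48 h with 0.25 mM [3H]acetate ± 10^-7 M compound, in triplicate, two experiments. Stopped with KOH/ethanol, [14C]cholesterol added for recovery, saponified 95 °C 90 min. Nonsaponifiable lipids extracted in petroleum ether. Result as % of total incorporated label found in cholesterol; inhibition versus control; Student's t test.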

[11] = biological target: T1, Anti-estrogen binding site (AEBS) (Homo sapiens); test: Effect on cholesterol biosynthesis in EL4 cells, 5 hr incubation with 0.25 mM [3H]acetate; format: functional, cell-based; settings: Mus musculus
Procedure, shortened: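 EL4 cells at 20 × 10^6 cells/mL in lipoprotein-poor RPMI given 0.25 mM [3H]acetate for 5 h, without or with compound (10^-6 M or 10^-4 M depending on compound); triplicates in two experiments. KOH/ethanol saponification at 95 °C with [14C]cholesterol recovery standard; petroleum ether extraction. Label in cholesterol as % of total cellular incorporation; % inhibition versus control; Student's t test.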

[12] = biological target: T1, Anti-estrogen binding site (AEBS) (Homo sapiens); test: Displacement of [3H]tamoxifen from AEBS of EL4 cells; format: functional, cell-based; settings: Mus musculus
EL4 = test: Inhibition of [3H]thymidine incorporation into EL4 cell proliferation; format: functional, cell-based; settings: Mus musculus, EL4, 48 h
Procedure, shortened: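 Treated 48 h with compound; DNA synthesis measured by [3H]thymidine incorporation, cells harvested onto filters and counted. Mean ± SEM of two experiments.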

[13] = biological target: T1, Anti-estrogen binding site (AEBS) (Homo sapiens); test: Relative binding affinity(RBA) against AEBS (Antiestrogen binding site) using N1-S1 cells; format: functional, cell-based; settings: Rattus norvegicus
MCF7S [14] = test: as §1; format: functional, cell-based; settings: Homo sapiens; remark: listed apart in the source
Procedure, shortened: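 After 24 h, compound (final […], diluted from 1 mM ethanolic stock; solvent controls) and [3H]thymidine (37 kBq/well) added. Incubated 48 h, then trypsinized, harvested and counted. Mean ± SEM of two experiments.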

[15] = biological target: T1, Anti-estrogen binding site (AEBS) (Homo sapiens); test: Relative binding affinity(RBA) against AEBS (Antiestrogen binding site) in MCF-7 cells; settings: target entry is the homologue from another species
[16] = biological target: T1, Anti-estrogen binding site (AEBS) (Homo sapiens); test: Relative binding affinity(RBA) against AEBS (Antiestrogen binding site) in guinea pig uterus; format: functional, tissue-based; settings: Cavia porcellus, target entry is the homologue from another species
[17] = biological target: T1, Anti-estrogen binding site (AEBS) (Homo sapiens); test: Relative binding affinity(RBA) against AEBS (Antiestrogen binding site) in chicken liver; settings: Gallus gallus; target entry is the homologue from another species

Work on COc1ccc2c(c1)OCC(c1ccc(F)cc1)=C2c1ccc(OCCN2CCCCC2)cc1 yielded a relative binding affinity (RBA) [1] of under 1 and a relative binding affinity (RBA) [2] of 161.
With CCCC(C(=O)OCCN(CC)CC)(c1ccccc1)c1ccccc1 the relative binding affinity (RBA) [3] was 12.
C1=C(c2ccccc2)C(c2ccc(OCCN3CCCC3)cc2)Oc2ccccc21 (stereo not drawn) showed a relative binding affinity (RBA) [4] of 134.
COc1ccc2c(c1)OC(C)(C)[C@H](c1ccccc1)[C@H]2c1ccc(OCCN2CCCC2)cc1 showed a relative binding affinity (RBA) [4] of 19.
CC/C(=C(\c1ccccc1)c1ccc(OCCN(CC)CC)cc1)c1ccccc1 gave a relative binding affinity (RBA) [3] of 21 and a relative binding affinity (RBA) [5] of 46.
CCN(CC)CCOc1ccc(C2=C(c3ccc(F)cc3)COc3cc(OC)ccc32)cc1 showed a relative binding affinity (RBA) [1] of under 1 and a relative binding affinity (RBA) [6] of 106.
In the case of CC/C(=C(\c1ccccc1)c1ccc(OCCN2CCCC2)cc1)c1ccccc1, the relative binding affinity (RBA) [4] is reported as 434.
For COc1ccc2c(c1)OCC(c1ccc(Cl)cc1)=C2c1ccc(OCCN2CCCC2)cc1, the relative binding affinity (RBA) [1] was under 1 and the relative binding affinity (RBA) [7] was 257.
Work on COc1ccc2c(-c3ccc(OCCN4CCCC4)cc3)c(-c3ccccc3)oc2c1 yielded a relative binding affinity (RBA) [4] of 23.
COc1ccc2c(c1)OCC(c1ccc(Br)cc1)=C2c1ccc(OCCN2CCCC2)cc1 gave a relative binding affinity (RBA) [1] of under 1 and a relative binding affinity (RBA) [7] of 169.
Work on CN(C)CCOc1cccc(C(=C2CCCCC2)c2cccc(O)c2)c1 yielded a relative binding affinity (RBA) [4] of 17.
With COc1ccc2c(-c3ccc(OCCN4CCCC4)cc3)c(Cc3ccc(Cl)cc3)oc2c1.Cl the IC50 (MCF7S [8]) was 2300 nM, the Cell viability [9] was 91% and the Activity [10] was 0.32% [middle of 5 runs]. For the same molecule, the Activity [11] was 0.12% [middle of 6 runs], the relative binding affinity (RBA) [12] was 268 and the IC50 (EL4) was 475 nM.
Work on Oc1cccc(C(=C2CCCCC2)c2cccc(OCCN3CCCCC3)c2)c1 yielded a relative binding affinity (RBA) [4] of 10.
Molecule COc1ccc2c(c1)OC(C)(C)[C@@H](c1ccccc1)[C@H]2c1ccc(OCCN2CCCC2)cc1 has a relative binding affinity (RBA) [4] of 46.
COc1ccc2c(c1)OCC(c1ccccc1)=C2c1ccc(OCCN2CCCC2)cc1 gave a relative binding affinity (RBA) [1] of under 1 and a relative binding affinity (RBA) [7] of 557.
With C1=C(c2ccccc2)C(c2ccc(OCCN3CCCCC3)cc2)Oc2ccccc21 (stereo not drawn) the relative binding affinity (RBA) [4] was 225.
Molecule COc1ccc2c(c1)OCC(c1ccc(F)cc1)=C2c1ccc(OCCN2CCOCC2)cc1 has a relative binding affinity (RBA) [1] of under 1 and a relative binding affinity (RBA) [13] of 68.
Work on CCN(CC)CCOc1ccc(Cc2ccccc2)cc1 yielded a relative binding affinity (RBA) [3] of 0.06.
For COc1ccc2c(-c3ccc(OCCN4CCOCC4)cc3)c(Cc3ccc(Cl)cc3)oc2c1.Cl, the Cell viability [9] was 79%, the Activity [11] was 0.11% [middle of 6 runs] and the relative binding affinity (RBA) [12] was 1830. For the same molecule, the IC50 (MCF7S [14]) was 6500 nM and the IC50 (EL4) was 335 nM.
COc1ccc2c(-c3ccc(OCCN(C)C)cc3)c(Cc3ccc(Cl)cc3)oc2c1 gave a relative binding affinity (RBA) [12] of 391, an IC50 (MCF7S [14]) of 5020 nM and an IC50 (EL4) of 950 nM.
Oc1cccc(C(=C2CCCCC2)c2cccc(OCCN3CCOCC3)c2)c1 showed a relative binding affinity (RBA) [4] of 25.
CC/C(=C(\c1ccccc1)c1ccc(OCCN2CCN(C)CC2)cc1)c1ccccc1 gave a relative binding affinity (RBA) [4] of 540.
Work on CC/C(=C(\c1ccccc1)c1ccc(OCCN2CCOCC2)cc1)c1ccccc1 yielded a relative binding affinity (RBA) [4] of 1170.
Molecule CCN(CC)CCOC(=O)C(CC(C)C)(c1ccccc1)c1ccccc1 has a relative binding affinity (RBA) [3] of 5.
O=C(c1ccc(OCCN2CCCC2)cc1)c1c(-c2ccc(O)cc2)sc2cc(O)ccc12 showed a relative binding affinity (RBA) [1] of 115 and a relative binding affinity (RBA) [15] of 19.
CCN(CC)CCOc1cccc(C(=C2CCCCC2)c2cccc(O)c2)c1 showed a relative binding affinity (RBA) [4] of 6.
C=CC(C(=O)OCCN(CC)CC)(c1ccccc1)c1ccccc1 showed a relative binding affinity (RBA) [3] of 10.
In the case of COc1ccc2c(c1)OCC(c1ccc(F)cc1)=C2c1ccc(OCCN2CCCC2)cc1, the relative binding affinity (RBA) [1] is reported as under 1 and the relative binding affinity (RBA) [2] is reported as 176.
In the case of CCN(CC)CCOc1ccc(C(C)(C)C)cc1, the relative binding affinity (RBA) [4] is reported as 0.08.
For CN(C)CCOc1ccc(C2Oc3ccccc3C=C2c2ccccc2)cc1 (stereo not drawn), the relative binding affinity (RBA) [4] was 98.
With COc1ccc2c(c1)CCC(c1ccccc1)=C2c1ccc(OCCN2CCCC2)cc1 the relative binding affinity (RBA) [16] was 124, the relative binding affinity (RBA) [17] was 183 and the relative binding affinity (RBA) [4] was 90.
